This is an account of results in ChEMBL document CHEMBL1129787, “Synthesis of potent cyclic hexapeptide NK-1 antagonists. Use of a minilibrary in transforming a peptidal somatostatin receptor ligand into an NK-1 receptor ligand via a polyvalent peptidomimetic” (J Med Chem, 1996).

Non-standard residues stand in square brackets, D forms with d. Residues, ends and D or L forms follow the SMILES beside them. Phe(4-F) = N[C@@H](Cc1ccc(F)cc1)C(=O)O; 1Nal = N[C@@H](Cc1cccc2ccccc12)C(=O)O A value given as a limit tells only on which side of the number the result lay.

T1 sequence (P25103 whole entry): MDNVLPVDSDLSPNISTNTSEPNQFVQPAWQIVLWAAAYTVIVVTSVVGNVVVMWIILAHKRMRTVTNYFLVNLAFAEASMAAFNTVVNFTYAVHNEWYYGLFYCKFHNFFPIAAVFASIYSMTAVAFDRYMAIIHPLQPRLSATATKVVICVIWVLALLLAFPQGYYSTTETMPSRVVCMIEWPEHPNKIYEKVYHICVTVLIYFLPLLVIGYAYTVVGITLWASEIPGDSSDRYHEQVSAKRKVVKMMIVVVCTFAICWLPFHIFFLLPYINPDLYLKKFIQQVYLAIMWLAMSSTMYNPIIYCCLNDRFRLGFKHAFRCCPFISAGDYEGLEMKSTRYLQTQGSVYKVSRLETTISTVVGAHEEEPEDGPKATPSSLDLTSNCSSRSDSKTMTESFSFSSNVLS

The first assay has as its target T1, Substance-P receptor (Homo sapiens, UniProt P25103). Put plainly: Percent Inhibition against Tachykinin receptor 1 at 2 uM.
`C[C@@H](O)[C@@H]1NC(=O)[C@H](Cc2ccccc2)NC(=O)[C@@H](Cc2c[nH]c3ccccc23)NC(=O)[C@@H]2CCCN2C(=O)[C@@H]2CCCN2C(=O)[C@H](Cc2ccccc2)NC1=O` came in with an inhibition of 51%.

The target of the next assay is T1, Substance-P receptor. Description: Binding affinity towards Tachykinin receptor 1. Put shortly: (§1)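 NK-1 receptor inhibition assay. IC50 is reported in nM as the mean ± SD.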
In turn, `NCCCCCOC[C@H]1O[C@@H](OCCc2c[nH]c3ccccc23)[C@H](OCc2ccccc2)C[C@@H]1OCc1ccccc1` came in with a 50% inhibitory concentration (IC50) of 180 nM. Same read-out and setting: as for `CC(=O)NCCCCCOC[C@H]1O[C@@H](OCCc2c[nH]c3ccccc23)[C@H](OCc2ccccc2)[C@@H](OCc2ccccc2)[C@@H]1OCc1ccccc1`, the figure is 60 nM.

Another assay deals with Beta-2 adrenergic receptor (Homo sapiens, UniProt P07550). Put plainly: Binding affinity towards cloned human Beta-2 adrenergic receptor.
Sequence of Beta-2 adrenergic receptor (P07550 whole entry): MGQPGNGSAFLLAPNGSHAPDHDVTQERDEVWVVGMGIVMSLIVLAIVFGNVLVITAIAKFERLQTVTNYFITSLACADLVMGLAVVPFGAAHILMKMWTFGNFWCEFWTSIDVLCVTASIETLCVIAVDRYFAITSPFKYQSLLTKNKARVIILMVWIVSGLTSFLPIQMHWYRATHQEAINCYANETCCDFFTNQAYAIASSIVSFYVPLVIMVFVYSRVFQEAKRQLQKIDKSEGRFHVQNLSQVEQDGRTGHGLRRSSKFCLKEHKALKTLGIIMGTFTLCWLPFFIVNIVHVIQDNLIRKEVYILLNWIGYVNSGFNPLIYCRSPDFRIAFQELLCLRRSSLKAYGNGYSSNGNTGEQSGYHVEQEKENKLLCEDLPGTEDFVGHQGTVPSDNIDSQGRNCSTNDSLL
The molecule `NCCCCCOC[C@H]1O[C@@H](OCCc2c[nH]c3ccccc23)[C@H](OCc2ccccc2)C[C@@H]1OCc1ccccc1` gave an IC50 of 3000 nM. On the same count and under the same terms, then `NCCCCCOC[C@H]1O[C@@H](OCCc2c[nH]c3ccccc23)[C@H](OCc2ccccc2)[C@@H](OCc2ccccc2)[C@@H]1OCc1ccccc1`, with 3000 nM.

For the next assay, the target named is Somatostatin receptor. Description: Ability to inhibit binding of […]-CGP 23996 to somatostatin receptor on membranes from pituitary.
Molecule `NCCCCCOC[C@H]1O[C@@H](OCCc2c[nH]c3ccccc23)[C@H](OCc2ccccc2)[C@@H](OCc2ccccc2)[C@@H]1OCc1ccccc1` returned an IC50 of 5000 nM.

The target of the next assay is Somatostatin receptor. Description: Ability to inhibit binding of […]-CGP 23996 to somatostatin receptor on membranes from cerebral cortex. It is filed as tissue-based.
For the molecule `NCCCCCOC[C@H]1O[C@@H](OCCc2c[nH]c3ccccc23)[C@H](OCc2ccccc2)[C@@H](OCc2ccccc2)[C@@H]1OCc1ccccc1`, the concentration for half-maximal inhibition (IC50) turned out to be 5000 nM.

The next assay deals with T1, Substance-P receptor. Put plainly: Inhibition of Tachykinin receptor 1. Put shortly: as §1
Consider `C[C@@H](O)[C@@H]1NC(=O)[C@H](Cc2ccccc2)NC(=O)[C@@H](Cc2c[nH]c3ccccc23)NC(=O)[C@H](CC(=O)O)NC(=O)[C@@H]2CCCN2C(=O)[C@H](Cc2ccccc2)NC1=O` (cyclo(D[dW]FTFP)), for which the midpoint of inhibition, the IC50, lay at 1390 nM. Still for that read-out and setting: as for `C[C@@H](O)[C@@H]1NC(=O)[C@H](CCCCN)NC(=O)[C@@H](Cc2c[nH]c3ccccc23)NC(=O)[C@H](Cc2ccccc2)NC(=O)[C@@H]2CCCN2C(=O)[C@H](Cc2ccccc2)NC1=O` (cyclo(PF[dW]KTF)), the figure is over 1000 nM.

As to `C[C@@H](O)[C@@H]1NC(=O)[C@H](Cc2ccccc2)NC(=O)[C@@H](Cc2c[nH]c3ccccc23)NC(=O)[C@H](CCc2ccccc2)NC(=O)[C@@H]2CCCN2C(=O)[C@H](Cc2ccccc2)NC1=O`, the IC50 worked out at 85 nM.

`CC(C)[C@@H]1NC(=O)[C@H](CCCCN)NC(=O)[C@@H](Cc2c[nH]c3ccccc23)NC(=O)[C@H](Cc2ccc(O)cc2)NC(=O)[C@H](C)N(C)C(=O)[C@H](Cc2ccccc2)NC1=O` [SEGLITIDE]: the IC50 was over 1000 nM. `CC(C)C[C@@H]1NC(=O)[C@@H](Cc2c[nH]c3ccccc23)NC(=O)[C@H](Cc2ccccc2)NC(=O)[C@@H]2CCCN2C(=O)[C@H](Cc2ccccc2)NC(=O)[C@H]([C@@H](C)O)NC1=O` yielded an IC50 of 2730 nM. The same measure, in the same setting: as for `C[C@@H](O)[C@@H]1NC(=O)[C@H](Cc2ccc(F)cc2)NC(=O)[C@@H](Cc2c[nH]c3ccccc23)NC(=O)[C@H](Cc2ccccc2)NC(=O)[C@@H]2CCCN2C(=O)[C@H](Cc2ccccc2)NC1=O` (cyclo(FPF[dW][Phe(4-F)]T)), the figure is 28 nM. The same measure, in the same setting: as for `C[C@@H](O)[C@@H]1NC(=O)[C@H](Cc2ccccc2)NC(=O)[C@@H](Cc2c[nH]c3ccccc23)NC(=O)[C@H](CC2CCCCC2)NC(=O)[C@@H]2CCCN2C(=O)[C@H](Cc2ccccc2)NC1=O`, the figure is 198 nM; as for `C[C@@H](O)[C@@H]1NC(=O)[C@H](Cc2ccc(F)cc2)NC(=O)[C@@H](Cc2c[nH]c3ccccc23)NC(=O)[C@H](Cc2cccc3ccccc23)NC(=O)[C@@H]2CCCN2C(=O)[C@H](Cc2ccccc2)NC1=O` (cyclo([1Nal][dW][Phe(4-F)]TFP)), 2 nM; as for `C[C@H](O)[C@@H]1NC(=O)[C@H](Cc2ccccc2)NC(=O)[C@@H](Cc2c[nH]c3ccccc23)NC(=O)[C@H](Cc2ccccc2)NC(=O)[C@@H]2CCCN2C(=O)[C@H](Cc2ccccc2)NC1=O`, 95 nM.

As to `C[C@@H](O)[C@@H]1NC(=O)[C@H](Cc2ccc(O)cc2)NC(=O)[C@@H](Cc2c[nH]c3ccccc23)NC(=O)[C@H](Cc2ccccc2)NC(=O)[C@@H]2CCCN2C(=O)[C@H](Cc2ccccc2)NC1=O` (cyclo(FPF[dW]YT)), the IC50 is 1050 nM. As to `COc1ccc(C[C@@H]2NC(=O)[C@@H](Cc3c[nH]c4ccccc34)NC(=O)[C@H](Cc3ccccc3)NC(=O)[C@@H]3CCCN3C(=O)[C@H](Cc3ccccc3)NC(=O)[C@H]([C@@H](C)O)NC2=O)cc1` (cyclo(FPF[dW]Y(Me)T)), the concentration for half-maximal inhibition (IC50) is 59 nM. `C[C@@H]1NC(=O)[C@@H]2CCCN2C(=O)[C@H](Cc2ccccc2)NC(=O)[C@H]([C@@H](C)O)NC(=O)[C@H](Cc2ccccc2)NC(=O)[C@@H](Cc2c[nH]c3ccccc23)NC1=O` registered an IC50 of 549 nM. On to `C[C@H](O)[C@@H]1NC(=O)[C@H](Cc2ccccc2)NC(=O)[C@@H](Cc2c[nH]c3ccccc23)NC(=O)[C@@H](Cc2ccccc2)NC(=O)[C@@H]2CCCN2C(=O)[C@H](Cc2ccccc2)NC1=O`, for which 496 nM corresponded to half-maximal inhibition (IC50). Same read-out and setting: then `C[C@@H](O)[C@@H]1NC(=O)[C@H](Cc2ccccc2)NC(=O)[C@@H](Cc2c[nH]c3ccccc23)NC(=O)[C@H](CO)NC(=O)[C@@H]2CCCN2C(=O)[C@H](Cc2ccccc2)NC1=O`, with 596 nM; and `C[C@@H](O)[C@@H]1NC(=O)[C@H](Cc2ccccc2)NC(=O)[C@@H](Cc2c[nH]c3ccccc23)NC(=O)[C@H](Cc2cccc3ccccc23)NC(=O)[C@@H]2CCCN2C(=O)[C@H](Cc2ccccc2)NC1=O` (cyclo([1Nal][dW]FTFP)), with 15 nM; and `C[C@@H]1NC(=O)[C@@H](Cc2c[nH]c3ccccc23)NC(=O)[C@H](Cc2ccccc2)NC(=O)[C@@H]2CCCN2C(=O)[C@H](Cc2ccccc2)NC(=O)[C@H]([C@@H](C)O)NC1=O`, with 4090 nM.
